Experimental data taken from ChEMBL document CHEMBL4689842, “EUbOPEN Chemogenomics Library wave 1” (2021).

Test system: HEK-293T
Assay: Multiplex assay against HEK293T;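 for Population Tubulin-Different-Phenotype (%): share of the cells with healthy nuclei that show this phenotype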
Assay type: toxicity, cell-based
Conditions: human
Method in brief: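 Cells were classed with CellPathfinder machine-learning gating, first as Hoechst high-intensity objects or normal cells, then (normal cells) as healthy, pyknosed or fragmented nuclei, and finally (pyknosed cells) as mitotic or apoptotic. Staining of live cells at seeding used Hoechst33342, BioTracker Green Microtubule Cytoskeleton Dye, MitoTracker Red and Annexin V Alexa Fluor 680, with imaging on a CQ1 microscope at 37°C and 5% CO2 after compound addition. Tubulin, mitochondrial-mass and membrane-permeability phenotypes are per cents of healthy-nucleus cells.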

[1] = 12 h, 1 µM, compound concentration 1 uM, replicate 1
[2] = 12 h, 1 µM, compound concentration 1 uM, replicate 2
[3] = 12 h, 10 µM, compound concentration 10 uM, replicate 1
[4] = 12 h, 10 µM, compound concentration 10 uM, replicate 2
[5] = 24 h, 1 µM, compound concentration 1 uM, replicate 1
[6] = 24 h, 1 µM, compound concentration 1 uM, replicate 2
[7] = 24 h, 10 µM, compound concentration 10 uM, replicate 1
[8] = 24 h, 10 µM, compound concentration 10 uM, replicate 2
[9] = 48 h, 1 µM, compound concentration 1 uM, replicate 1
[10] = 48 h, 1 µM, compound concentration 1 uM, replicate 2
[11] = 48 h, 10 µM, compound concentration 10 uM, replicate 1
[12] = 48 h, 10 µM, compound concentration 10 uM, replicate 2

COc1cc2ncnc(Nc3ccc(F)c(Cl)c3)c2cc1NC(=O)/C=C/CN1CCCCC1 [DACOMITINIB ANHYDROUS]
Population Apoptotic (%) [1]: 34% | Population Fragmented Nuclei (%) [1]: 28% | Population Healthy Nuclei (%) [1]: 32% | Population Hoechst High Intensity Objects (%) [1]: 24% | Population Membrane Permeable-Phenotype (%) [1]: 18% | Population Mitochondria Different-Phenotype (%) [1]: 41% | Population Mitotic Cells (%) [1]: 65% | Population Normal (%) [1]: 75% | Population Pyknosed Nuclei (%) [1]: 38% | Population Tubulin-Different-Phenotype (%) [1]: 72% | Total Cell Count [1]: 554 | Population Apoptotic (%) [2]: 13% | Population Fragmented Nuclei (%) [2]: 5% | Population Healthy Nuclei (%) [2]: 83% | Population Hoechst High Intensity Objects (%) [2]: 4% | Population Membrane Permeable-Phenotype (%) [2]: 7% | Population Mitochondria Different-Phenotype (%) [2]: 36% | Population Mitotic Cells (%) [2]: 86% | Population Normal (%) [2]: 95% | Population Pyknosed Nuclei (%) [2]: 10% | Population Tubulin-Different-Phenotype (%) [2]: 66% | Total Cell Count [2]: 1314 | Population Apoptotic (%) [3]: 14% | Population Fragmented Nuclei (%) [3]: 14% | Population Healthy Nuclei (%) [3]: 69% | Population Hoechst High Intensity Objects (%) [3]: 12% | Population Membrane Permeable-Phenotype (%) [3]: 4% | Population Mitochondria Different-Phenotype (%) [3]: 6% | Population Mitotic Cells (%) [3]: 85% | Population Normal (%) [3]: 87% | Population Pyknosed Nuclei (%) [3]: 15% | Population Tubulin-Different-Phenotype (%) [3]: 5% | Total Cell Count [3]: 670 | Population Apoptotic (%) [4]: 12% | Population Fragmented Nuclei (%) [4]: 5% | Population Healthy Nuclei (%) [4]: 89% | Population Hoechst High Intensity Objects (%) [4]: 2% | Population Membrane Permeable-Phenotype (%) [4]: 2% | Population Mitochondria Different-Phenotype (%) [4]: 11% | Population Mitotic Cells (%) [4]: 87% | Population Normal (%) [4]: 97% | Population Pyknosed Nuclei (%) [4]: 5% | Population Tubulin-Different-Phenotype (%) [4]: 6% | Total Cell Count [4]: 1444 | Population Apoptotic (%) [5]: 39% | Population Fragmented Nuclei (%) [5]: 27% | Population Healthy Nuclei (%) [5]: 34% | Population Hoechst High Intensity Objects (%) [5]: 22% | Population Membrane Permeable-Phenotype (%) [5]: 9% | Population Mitochondria Different-Phenotype (%) [5]: 63% | Population Mitotic Cells (%) [5]: 60% | Population Normal (%) [5]: 77% | Population Pyknosed Nuclei (%) [5]: 37% | Population Tubulin-Different-Phenotype (%) [5]: 73% | Total Cell Count [5]: 532 | Population Apoptotic (%) [6]: 6% | Population Fragmented Nuclei (%) [6]: 16% | Population Healthy Nuclei (%) [6]: 79% | Population Hoechst High Intensity Objects (%) [6]: 3% | Population Membrane Permeable-Phenotype (%) [6]: 6% | Population Mitochondria Different-Phenotype (%) [6]: 13% | Population Mitotic Cells (%) [6]: 93% | Population Normal (%) [6]: 96% | Population Pyknosed Nuclei (%) [6]: 4% | Population Tubulin-Different-Phenotype (%) [6]: 54% | Total Cell Count [6]: 1906 | Population Apoptotic (%) [7]: 18% | Population Fragmented Nuclei (%) [7]: 11% | Population Healthy Nuclei (%) [7]: 79% | Population Hoechst High Intensity Objects (%) [7]: 6% | Population Membrane Permeable-Phenotype (%) [7]: 10% | Population Mitochondria Different-Phenotype (%) [7]: 3% | Population Mitotic Cells (%) [7]: 81% | Population Normal (%) [7]: 94% | Population Pyknosed Nuclei (%) [7]: 9% | Population Tubulin-Different-Phenotype (%) [7]: 10% | Total Cell Count [7]: 800 | Population Apoptotic (%) [8]: 4% | Population Fragmented Nuclei (%) [8]: 18% | Population Healthy Nuclei (%) [8]: 78% | Population Hoechst High Intensity Objects (%) [8]: 2% | Population Membrane Permeable-Phenotype (%) [8]: 4% | Population Mitochondria Different-Phenotype (%) [8]: 1% | Population Mitotic Cells (%) [8]: 95% | Population Normal (%) [8]: 97% | Population Pyknosed Nuclei (%) [8]: 2% | Population Tubulin-Different-Phenotype (%) [8]: 5% | Total Cell Count [8]: 2468

C=C1/C(=C\C=C2/CCC[C@]3(C)[C@@H]([C@H](C)/C=C/[C@H](C)C(C)C)CC[C@@H]23)C[C@@H](O)C[C@@H]1O [DOXERCALCIFEROL]
Population Apoptotic (%) [1]: 53% | Population Fragmented Nuclei (%) [1]: 17% | Population Healthy Nuclei (%) [1]: 26% | Population Hoechst High Intensity Objects (%) [1]: 23% | Population Membrane Permeable-Phenotype (%) [1]: 3% | Population Mitochondria Different-Phenotype (%) [1]: 78% | Population Mitotic Cells (%) [1]: 46% | Population Normal (%) [1]: 76% | Population Pyknosed Nuclei (%) [1]: 55% | Population Tubulin-Different-Phenotype (%) [1]: 12% | Total Cell Count [1]: 156 | Population Apoptotic (%) [2]: 10% | Population Fragmented Nuclei (%) [2]: 7% | Population Healthy Nuclei (%) [2]: 44% | Population Hoechst High Intensity Objects (%) [2]: 2% | Population Membrane Permeable-Phenotype (%) [2]: 4% | Population Mitochondria Different-Phenotype (%) [2]: 11% | Population Mitotic Cells (%) [2]: 89% | Population Normal (%) [2]: 97% | Population Pyknosed Nuclei (%) [2]: 48% | Population Tubulin-Different-Phenotype (%) [2]: 11% | Total Cell Count [2]: 240 | Population Apoptotic (%) [3]: 50% | Population Fragmented Nuclei (%) [3]: 15% | Population Healthy Nuclei (%) [3]: 25% | Population Hoechst High Intensity Objects (%) [3]: 16% | Population Membrane Permeable-Phenotype (%) [3]: 2% | Population Mitochondria Different-Phenotype (%) [3]: 71% | Population Mitotic Cells (%) [3]: 49% | Population Normal (%) [3]: 83% | Population Pyknosed Nuclei (%) [3]: 59% | Population Tubulin-Different-Phenotype (%) [3]: 34% | Total Cell Count [3]: 180 | Population Apoptotic (%) [4]: 13% | Population Fragmented Nuclei (%) [4]: 7% | Population Healthy Nuclei (%) [4]: 35% | Population Hoechst High Intensity Objects (%) [4]: 3% | Population Membrane Permeable-Phenotype (%) [4]: 6% | Population Mitochondria Different-Phenotype (%) [4]: 20% | Population Mitotic Cells (%) [4]: 86% | Population Normal (%) [4]: 96% | Population Pyknosed Nuclei (%) [4]: 56% | Population Tubulin-Different-Phenotype (%) [4]: 23% | Total Cell Count [4]: 211 | Population Apoptotic (%) [5]: 52% | Population Fragmented Nuclei (%) [5]: 22% | Population Healthy Nuclei (%) [5]: 27% | Population Hoechst High Intensity Objects (%) [5]: 23% | Population Membrane Permeable-Phenotype (%) [5]: 0% | Population Mitochondria Different-Phenotype (%) [5]: 63% | Population Mitotic Cells (%) [5]: 47% | Population Normal (%) [5]: 76% | Population Pyknosed Nuclei (%) [5]: 50% | Population Tubulin-Different-Phenotype (%) [5]: 30% | Total Cell Count [5]: 170 | Population Apoptotic (%) [6]: 10% | Population Fragmented Nuclei (%) [6]: 7% | Population Healthy Nuclei (%) [6]: 59% | Population Hoechst High Intensity Objects (%) [6]: 3% | Population Membrane Permeable-Phenotype (%) [6]: 9% | Population Mitochondria Different-Phenotype (%) [6]: 5% | Population Mitotic Cells (%) [6]: 89% | Population Normal (%) [6]: 96% | Population Pyknosed Nuclei (%) [6]: 32% | Population Tubulin-Different-Phenotype (%) [6]: 12% | Total Cell Count [6]: 305 | Population Apoptotic (%) [7]: 39% | Population Fragmented Nuclei (%) [7]: 20% | Population Healthy Nuclei (%) [7]: 26% | Population Hoechst High Intensity Objects (%) [7]: 18% | Population Membrane Permeable-Phenotype (%) [7]: 7% | Population Mitochondria Different-Phenotype (%) [7]: 78% | Population Mitotic Cells (%) [7]: 60% | Population Normal (%) [7]: 81% | Population Pyknosed Nuclei (%) [7]: 52% | Population Tubulin-Different-Phenotype (%) [7]: 58% | Total Cell Count [7]: 191 | Population Apoptotic (%) [8]: 25% | Population Fragmented Nuclei (%) [8]: 9% | Population Healthy Nuclei (%) [8]: 56% | Population Hoechst High Intensity Objects (%) [8]: 1% | Population Membrane Permeable-Phenotype (%) [8]: 10% | Population Mitochondria Different-Phenotype (%) [8]: 7% | Population Mitotic Cells (%) [8]: 74% | Population Normal (%) [8]: 98% | Population Pyknosed Nuclei (%) [8]: 34% | Population Tubulin-Different-Phenotype (%) [8]: 37% | Total Cell Count [8]: 255 | Population Apoptotic (%) [9]: 46% | Population Fragmented Nuclei (%) [9]: 19% | Population Healthy Nuclei (%) [9]: 33% | Population Hoechst High Intensity Objects (%) [9]: 16% | Population Membrane Permeable-Phenotype (%) [9]: 0% | Population Mitochondria Different-Phenotype (%) [9]: 34% | Population Mitotic Cells (%) [9]: 53% | Population Normal (%) [9]: 83% | Population Pyknosed Nuclei (%) [9]: 47% | Population Tubulin-Different-Phenotype (%) [9]: 36% | Total Cell Count [9]: 180 | Population Apoptotic (%) [10]: 9% | Population Fragmented Nuclei (%) [10]: 7% | Population Healthy Nuclei (%) [10]: 81% | Population Hoechst High Intensity Objects (%) [10]: 3% | Population Membrane Permeable-Phenotype (%) [10]: 4% | Population Mitochondria Different-Phenotype (%) [10]: 2% | Population Mitotic Cells (%) [10]: 90% | Population Normal (%) [10]: 97% | Population Pyknosed Nuclei (%) [10]: 11% | Population Tubulin-Different-Phenotype (%) [10]: 14% | Total Cell Count [10]: 601 | Population Apoptotic (%) [11]: 42% | Population Fragmented Nuclei (%) [11]: 23% | Population Healthy Nuclei (%) [11]: 35% | Population Hoechst High Intensity Objects (%) [11]: 17% | Population Membrane Permeable-Phenotype (%) [11]: 5% | Population Mitochondria Different-Phenotype (%) [11]: 35% | Population Mitotic Cells (%) [11]: 57% | Population Normal (%) [11]: 82% | Population Pyknosed Nuclei (%) [11]: 40% | Population Tubulin-Different-Phenotype (%) [11]: 33% | Total Cell Count [11]: 193 | Population Apoptotic (%) [12]: 22% | Population Fragmented Nuclei (%) [12]: 9% | Population Healthy Nuclei (%) [12]: 79% | Population Hoechst High Intensity Objects (%) [12]: 2% | Population Membrane Permeable-Phenotype (%) [12]: 6% | Population Mitochondria Different-Phenotype (%) [12]: 4% | Population Mitotic Cells (%) [12]: 77% | Population Normal (%) [12]: 97% | Population Pyknosed Nuclei (%) [12]: 11% | Population Tubulin-Different-Phenotype (%) [12]: 24% | Total Cell Count [12]: 475
